Assay results taken from publication PMC7438818 (CPT: Pharmacometrics & Systems Pharmacology, 2020).
Read-outs that look alike come from different tables or passages of the source. Blank lines part the entries; values can stand above or below the compound they belong to.

Assays:
[1] = assay type: in vivo, human
In short: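 Data pooled from single ascending dose (2–155 mg) and multiple ascending dose (10, 20, 40, 80, 125 mg) studies in healthy volunteers; prediabetic obese cohort and sub-LLOQ (5 nM) data excluded. Two-compartment model with first-order absorption and lag time on total plasma concentrations. Oral dose entered as a linear covariate on relative bioavailability and as a covariate on absorption rate. Lognormal interoccasion variability for days 1 and 5. Fitted by nonlinear mixed effects, FOCE.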

TNFα release [2] = assay: TNFα PK/PD model, lipopolysaccharide-stimulated whole blood ex vivo assay; assay type: in vivo, human; conditions: for Sigmoidicity parameter γ: Imax-model of TNFα inhibition
In short: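 Whole blood was drawn straight into LPS-containing tubes and incubated, then ex vivo TNFα was measured. With PK parameters fixed, one common sigmoid Imax model was fitted for both compounds, driven by a weighted sum of plasma and transduction-compartment concentrations. The weight was estimated from data. The driving concentration was total for the test compound and unbound for the reference steroid. Nonlinear mixed effects, FOCE.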

TNFα release [3] = assay: Simulated dose-response and equipotent dose relationship from the PK/PD model; assay type: in vivo, human; conditions: for TNFα inhibition at the highest studied doses: dose-response curves
In short: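 The fitted PK/PD model was simulated to give dose-response curves, with response defined as average TNFα inhibition over 24 h after 5 consecutive daily oral doses. Confidence intervals came from repeated simulations using parameters sampled from the estimated covariance matrix. Equipotent doses were defined as those giving the same average inhibition. Their confidence intervals accounted simultaneously for the uncertainty of both dose-responses.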

[4] = tested on: release of the cytokines TNFα, interferon-γ, interleukin-6, interleukin-8, macrophage inflammatory protein-1α and -1β; assay type: in vivo, human; conditions: total plasma concentrations; six pro-inflammatory cytokines
In short: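 Static nonlinear mixed effects sigmoid Imax models related observed total plasma drug concentrations to ex vivo LPS-stimulated release of TNFα, IFN-γ, IL-6, IL-8, MIP-1α and MIP-1β. Data were pooled from the single and multiple ascending dose studies. Lognormal between-subject variability was used, with lognormal residual error (additive on log scale). Models were estimated by FOCE.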

[5] = ref data on file, AstraZeneca; cited from earlier work
[6] = assay type: in vivo, human; remark: listed apart in the source
[7] = literature average of plasma protein binding parameters ref 24, 25, 26, 27; cited from earlier work
[8] = average over 24 hours following 5 consecutive daily doses
[9] = unbound prednisolone, oral (apparent)

Absorption rate constant ka0 ([1]; absorption rate in the limit of zero dose): 38.2 h⁻¹
Covariate model (dose on F) s ([1]; decrease in relative bioavailability F per mg dose, F=1-s×Dose): 0.00253 mg⁻¹
Covariate model (dose on ka) α ([1]; dose-dependent absorption rate): 0.0592 mg⁻¹
Covariate model (dose on ka) λ ([1]; dose-dependent absorption rate): 0.103
Decrease of relative bioavailability ([1]; for every additional 4 mg AZD9567 dosed): ~ 1 % unit
half-life ([1]; human, plasma, oral): 264 min
Intercompartment clearance Q ([1]; total AZD9567): 0.500 L/h
Peripheral volume of distribution Vp ([1]; total AZD9567): 392 L
Clearance CL ([1]; total AZD9567, oral): 3.70 L/h
Central volume of distribution Vc ([1]; total AZD9567, oral (apparent)): 26.8 L
Contribution of the first phase to AUC ([1]; two-compartment model): 88%
SMILES: CC(C)[C@H](NC(=O)C(C)(F)F)[C@H](Oc1ccc2c(cnn2-c2ccc(=O)n(C)c2)c1)c1ccccc1 [AZD9567]
Unbound clearance relative to prednisolone ([1]; implied by the low fraction unbound): more than fivefold higher unbound clearance
Sigmoidicity parameter γ (TNFα release [2]): 1.40
Potency as inhibitor of TNFα release relative to prednisolone (TNFα release [2]; unbound IC50 4.87 nM vs 17.0 nM): ~ 3.5 fold
Average TNFα inhibition (TNFα release [3]; AZD9567 40 mg, average over 24 hours following 5 consecutive daily doses): 43%
TNFα inhibition at the highest studied doses (TNFα release [3]; [8]): 60–75%
Equipotent dose of AZD9567 (95% CI) (TNFα release [3]; equipotent to prednisolone 20 mg): 40 mg
Doses required for equipotency relative to prednisolone (TNFα release [3]; in vivo): roughly twofold higher doses
Inhibition of cytokine release [4]: inhibited the release of the cytokines
Unbound fraction [5]: ^c Derived from the estimate of IC50 for total AZD9567 concentrations using an unbound fraction of 0.637%.

half-life ([6]; human, plasma, oral): 114 min
Contribution of the first phase to AUC ([6]; unbound prednisolone): 66%
Inter-compartment clearance Q ([6]; unbound prednisolone): 5.81 L/h
Mean transit time tm ([6]; unbound prednisolone): 0.772 h
Peripheral volume of distribution Vp ([6]; unbound prednisolone): 23.6 L
Central volume of distribution Vc [6, 9]: 352 L
Clearance CL [6, 9]: 110 L/h
No. of transit compartments n ([6]; unbound prednisolone, transit compartment absorption): 8.11
SMILES: C[C@]12C=CC(=O)C=C1CC[C@@H]1[C@@H]2[C@@H](O)C[C@@]2(C)[C@H]1CC[C@]2(O)C(=O)CO [prednisolone]
Sigmoidicity parameter γ (TNFα release [2]): 1.33
TNFα inhibition at the highest studied doses (TNFα release [3]; [8]): 60–75%
Equipotent dose of prednisolone (TNFα release [3]; equipotent to 40 mg AZD9567, 95% CI of 14–29 mg): 20 mg
Estimated TNFα inhibition (TNFα release [3]; prednisolone 20 mg, average over 24 hours following 5 consecutive daily doses): 43%
Inhibition of cytokine release [4]: inhibited the release of the cytokines
Unbound fraction, high limit, literature average [7]: 53%
Unbound fraction, low limit, literature average [7]: 9%
